IC50 data for ten compounds are collected here from PubChem BioAssay AID504654 (Molecular Libraries Program, Specialized Chemistry Center, …, 2011).

Calls of active or inactive are those of the source.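 How the source made its calls: active means IC50 of at least 20 µM; inactive means IC50 below 20 µM.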 Where only a bound is given, the exact number is not on record here.

For this experiment, the target named is HeLa ODD-luciferase turnover, degradation rate luminescence. Kind of experiment: p97-independent proteasomal reporter degradation blockers – cell-based, HeLa, luminescence, counter-screen for p97 inhibitor project, SAR follow-up (AID 504654). Summed up:
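Assay system – ODD-luciferase HeLa reporter cells · Detection – luminescence after luciferin substrate addition · Controls – DMSO-treated wells as reference for rate constant · Buffer or medium – DMEM, 2.5% FBS, cycloheximide 50 µg/mL · Timing – 1 h MG132 block, 70/90/120/150 min chase · Reagent – MG132 4 µM pretreatment, washed off · Measure – IC50 from Langmuir fit of percent remaining degradation rate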
On the technique in general: The purpose of a counterscreen is to sort out artefacts and off-target activity.

For `COc1cccc2c(NCc3ccccc3)nc(-n3c(=O)oc4ccccc43)nc12`, the IC50 was above 20 µM.

Regarding `COc1cccc2c(NCc3ccccc3)nc(NCc3ccccc3)nc12`, the IC50 result was “inactive”.

As for `Cc1ccc(CNc2nc(NCc3ccccc3)c3ccccc3n2)cc1`, the IC50 entry is “inactive”.

Take `COc1cccc2c(NCc3ccccc3)nc(Nc3cccc(Cl)c3)nc12`: the IC50 entry was “inactive”.

As to `c1ccc(CNc2nc(N3CCOc4ccccc43)nc3ccsc23)cc1`, the IC50 entry was “inactive”.

On to `FC(F)(F)c1ccc(CNc2nc(NCc3ccccc3)c3ccccc3n2)cc1`, for which the IC50 entry was “inactive”.

As to `Brc1cccc(CNc2nc(NCc3ccccc3)c3ccccc3n2)c1`, the IC50 entry is “inactive”.

Regarding `Fc1cccc(CNc2nc(NCc3ccccc3)c3ccccc3n2)c1`, the IC50 entry was “inactive”.

On to `COc1cccc2c(NCc3ccccc3)nc(NCc3cccs3)nc12`, for which the IC50 entry was “inactive”.

For `COc1cccc2c(NCc3ccccc3)nc(Nc3nc4ccccc4n3C)nc12`, the IC50 result was “inactive”.

Usually IC50 stands for the concentration at which inhibition is half-maximal.
